Experimental data published in ChEMBL document CHEMBL1157101, “A series of alpha-heterocyclic carboxaldehyde thiosemicarbazones inhibit topoisomerase IIalpha catalytic activity” (J Med Chem, 2010).
The source made the active and inactive calls. The rule behind the calls is not given here.

Columns and labels:
[1] = molecular target: T1, DNA topoisomerase 2-alpha (Homo sapiens, UniProt P11388); experiment: Inhibition of human topoisomerase 2alpha-mediated relaxation of pBR322
[2] = molecular target: T1, DNA topoisomerase 2-alpha; experiment: Inhibition of human topoisomerase 2 alpha-mediated decatenation of kDNA at 100 uM after 15 mins
[3] = molecular target: T1, DNA topoisomerase 2-alpha; experiment: Inhibition of topoisomerase-2 alpha in human HT-29 cells assessed as reversal of etoposide-mediated DNA double strand break measured as phosphorylated histone2A level at 100 uM by immunostaining; assay type: cell-based
[4] = Antiproliferative activity against human KB/VCR cells after 72 hrs by sulforhodamine B assay; assay type: functional, cell-based
Procedure, shortened: (§1)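 Cells seeded and exposed in triplicate to graded compound concentrations for 72 h. Suspension cells read by MTT conversion to coloured product; adherent cells read by sulforhodamine B. IC50 (50% growth inhibition versus untreated control) derived by the Logit method.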

[5] = Antiproliferative activity against human Rh30 cells after 72 hrs by sulforhodamine B assay; assay type: functional, cell-based; settings: SJRH30, 72 h; procedure, shortened: as §1
[6] = molecular target: T1, DNA topoisomerase 2-alpha; experiment: Inhibition of topoisomerase 2alpha-mediated displacement of Hoechst 33258 from DNA assessed as decrease in fluorescence; settings: concentration not given here
[7] = molecular target: T1, DNA topoisomerase 2-alpha; experiment: Inhibition of topoisomerase-2 alpha in human HL60/MX2 cells assessed as antagonization of etoposide-mediated enzyme-DNA cleavage complex at 100 uM; assay type: cell-based
MCF7 = experiment: Antiproliferative activity against human MCF7 cells after 72 hrs by sulforhodamine B assay; assay type: functional, cell-based; settings: MCF7, 72 h
[8] = molecular target: T1, DNA topoisomerase 2-alpha; experiment: Inhibition of topoisomerase-2 alpha in human HT-29 cells assessed as reversal of etoposide-mediated DNA double strand break measured as phosphorylated histone2A level at 1 uM by immunostaining; assay type: cell-based
[9] = molecular target: T1, DNA topoisomerase 2-alpha; experiment: Inhibition of topoisomerase 2alpha assessed as antagonization of etoposide-mediated prestrand passage DNA cleavage in absence of ATP
HT-29 [10] = experiment: Cell cycle arrest in human HT-29 cells assessed as accumulation at G1 phase at 0.5 to 1 uM after 24 hrs by flow cytometry; assay type: functional, cell-based
Procedure, shortened: (§2)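 HT-29 cells stained with propidium iodide; cell-cycle distribution determined by flow cytometry.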

HT-29 [11] = experiment: Cell cycle arrest in nocodazole pretreated human HT-29 cells assessed as accumulation at M phase at 1 uM after 24 hrs; assay type: functional, cell-based; procedure, shortened: as §2
[12] = molecular target: T1, DNA topoisomerase 2-alpha; experiment: Inhibition of topoisomerase-2 alpha in human HL60/MX2 cells assessed as antagonization of enzyme-DNA cleavage complex at 100 uM; assay type: cell-based
A-375 = experiment: Antiproliferative activity against human A375 cells after 72 hrs by sulforhodamine B assay; assay type: functional, cell-based; settings: A-375, 72 h; procedure, shortened: as §1
HT-29 [13] = experiment: Antiproliferative activity against human HT-29 cells after 72 hrs by sulforhodamine B assay; assay type: functional, cell-based; settings: HT-29, 72 h; procedure, shortened: as §1
[14] = molecular target: T1, DNA topoisomerase 2-alpha; experiment: Inhibition of topoisomerase 2-mediated displacement of ethidium bromide from DNA assessed as decrease in fluorescence
[15] = molecular target: T1, DNA topoisomerase 2-alpha; experiment: Inhibition of topoisomerase-2 alpha in human HT-29 cells assessed as reversal of etoposide-mediated DNA double strand break measured as phosphorylated histone2A level at 30 uM by immunostaining; assay type: cell-based
[16] = molecular target: T2, DNA topoisomerase 1 (Homo sapiens) (UniProt P11387); experiment: Inhibition of human topoisomerase 1-mediated relaxation of pBR322 up to 125 uM
T2 sequence (whole entry): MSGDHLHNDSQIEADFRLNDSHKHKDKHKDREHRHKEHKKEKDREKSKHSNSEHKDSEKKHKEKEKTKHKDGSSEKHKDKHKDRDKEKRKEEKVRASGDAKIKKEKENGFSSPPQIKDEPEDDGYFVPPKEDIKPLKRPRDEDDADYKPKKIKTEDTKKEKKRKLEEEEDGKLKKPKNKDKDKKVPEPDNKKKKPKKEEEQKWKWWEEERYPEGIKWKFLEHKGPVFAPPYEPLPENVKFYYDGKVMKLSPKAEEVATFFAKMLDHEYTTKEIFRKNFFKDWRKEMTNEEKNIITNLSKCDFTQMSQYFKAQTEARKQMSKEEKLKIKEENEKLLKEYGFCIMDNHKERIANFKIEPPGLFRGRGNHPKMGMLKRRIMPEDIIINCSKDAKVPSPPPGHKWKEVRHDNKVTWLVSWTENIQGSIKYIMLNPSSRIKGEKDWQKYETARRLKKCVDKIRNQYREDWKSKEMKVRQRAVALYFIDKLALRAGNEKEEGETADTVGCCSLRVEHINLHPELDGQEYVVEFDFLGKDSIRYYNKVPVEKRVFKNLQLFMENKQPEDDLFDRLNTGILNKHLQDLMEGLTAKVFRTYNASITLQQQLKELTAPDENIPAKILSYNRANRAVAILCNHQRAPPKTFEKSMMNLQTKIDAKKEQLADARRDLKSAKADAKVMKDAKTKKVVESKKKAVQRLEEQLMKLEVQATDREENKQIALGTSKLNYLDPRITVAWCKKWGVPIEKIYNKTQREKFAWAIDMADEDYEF

MDA-MB-231 = experiment: Antiproliferative activity against human MDA-MB-231 cells after 72 hrs by sulforhodamine B assay; assay type: functional, cell-based; settings: MDA-MB-231, 72 h; procedure, shortened: as §1
MKN-28 = experiment: Antiproliferative activity against human MKN28 cells after 72 hrs by sulforhodamine B assay; assay type: functional, cell-based; settings: MKN-28, 72 h; procedure, shortened: as §1
MDA-MB-435 = experiment: Antiproliferative activity against human MDA-MB-435 cells after 72 hrs by sulforhodamine B assay; assay type: functional, cell-based; settings: MDA-MB-435, 72 h; procedure, shortened: as §1
[17] = molecular target: T1, DNA topoisomerase 2-alpha; experiment: Binding affinity to human topoisomerase 2 alpha ATPase domain
Procedure, shortened: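 Surface plasmon resonance. Human Topo IIα ATPase domain immobilised on CM5 chips after activation of surface carboxyl groups. Serial compound dilutions flowed over the chip and sensorgrams recorded. KD obtained by steady-state affinity fitting.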

HT-29 [18] = experiment: Inhibition of DNA synthesis in human HT-29 cells measured at 0.25 to 1 uM by BrdU incorporation assay; assay type: functional, cell-based
Procedure, shortened: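 HT-29 cells; DNA synthesis measured by BrdU incorporation with flow detection.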

MKN-45 = experiment: Antiproliferative activity against human MKN45 cells after 72 hrs by sulforhodamine B assay; assay type: functional, cell-based; settings: MKN-45, 72 h; procedure, shortened: as §1
CCRF S-180 = experiment: Antitumor activity against mouse S180 cells transplanted in Kunming mouse assessed as inhibition of tumor growth at 25 mg/kg/day, ip for 7 days; assay type: functional; settings: CCRF S-180, ip, 168 h, route intraperitoneal
Procedure, shortened: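 Female Kunming mice, 7 weeks old, 18-22 g, inoculated sc in the right armpit with S-180 sarcoma. Dosing began the next day, ip daily for 7 days; normal saline given iv as control. Tumours excised and weighed after treatment. Inhibitory rate (%) = (mean control tumour weight − mean treated tumour weight)/mean control tumour weight × 100.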

[19] = molecular target: T1, DNA topoisomerase 2-alpha; experiment: Inhibition of topoisomerase-2 alpha in human HT-29 cells assessed as reversal of etoposide-mediated DNA double strand break after 1 hr measured as phosphorylated histone2A level by immunostaining; assay type: cell-based
[20] = molecular target: T1, DNA topoisomerase 2-alpha; experiment: Inhibition of human topoisomerase 2alpha-mediated decatenation of kDNA at 25 uM
HCT-116 = experiment: Antiproliferative activity against human HCT116 cells after 72 hrs by sulforhodamine B assay; assay type: functional, cell-based; settings: HCT-116, 72 h; procedure, shortened: as §1
SMMC-7721 = experiment: Antiproliferative activity against human SMMC7721 cells after 72 hrs by sulforhodamine B assay; assay type: functional, cell-based; settings: SMMC-7721, 72 h; procedure, shortened: as §1

T1 sequence (P11388 whole entry): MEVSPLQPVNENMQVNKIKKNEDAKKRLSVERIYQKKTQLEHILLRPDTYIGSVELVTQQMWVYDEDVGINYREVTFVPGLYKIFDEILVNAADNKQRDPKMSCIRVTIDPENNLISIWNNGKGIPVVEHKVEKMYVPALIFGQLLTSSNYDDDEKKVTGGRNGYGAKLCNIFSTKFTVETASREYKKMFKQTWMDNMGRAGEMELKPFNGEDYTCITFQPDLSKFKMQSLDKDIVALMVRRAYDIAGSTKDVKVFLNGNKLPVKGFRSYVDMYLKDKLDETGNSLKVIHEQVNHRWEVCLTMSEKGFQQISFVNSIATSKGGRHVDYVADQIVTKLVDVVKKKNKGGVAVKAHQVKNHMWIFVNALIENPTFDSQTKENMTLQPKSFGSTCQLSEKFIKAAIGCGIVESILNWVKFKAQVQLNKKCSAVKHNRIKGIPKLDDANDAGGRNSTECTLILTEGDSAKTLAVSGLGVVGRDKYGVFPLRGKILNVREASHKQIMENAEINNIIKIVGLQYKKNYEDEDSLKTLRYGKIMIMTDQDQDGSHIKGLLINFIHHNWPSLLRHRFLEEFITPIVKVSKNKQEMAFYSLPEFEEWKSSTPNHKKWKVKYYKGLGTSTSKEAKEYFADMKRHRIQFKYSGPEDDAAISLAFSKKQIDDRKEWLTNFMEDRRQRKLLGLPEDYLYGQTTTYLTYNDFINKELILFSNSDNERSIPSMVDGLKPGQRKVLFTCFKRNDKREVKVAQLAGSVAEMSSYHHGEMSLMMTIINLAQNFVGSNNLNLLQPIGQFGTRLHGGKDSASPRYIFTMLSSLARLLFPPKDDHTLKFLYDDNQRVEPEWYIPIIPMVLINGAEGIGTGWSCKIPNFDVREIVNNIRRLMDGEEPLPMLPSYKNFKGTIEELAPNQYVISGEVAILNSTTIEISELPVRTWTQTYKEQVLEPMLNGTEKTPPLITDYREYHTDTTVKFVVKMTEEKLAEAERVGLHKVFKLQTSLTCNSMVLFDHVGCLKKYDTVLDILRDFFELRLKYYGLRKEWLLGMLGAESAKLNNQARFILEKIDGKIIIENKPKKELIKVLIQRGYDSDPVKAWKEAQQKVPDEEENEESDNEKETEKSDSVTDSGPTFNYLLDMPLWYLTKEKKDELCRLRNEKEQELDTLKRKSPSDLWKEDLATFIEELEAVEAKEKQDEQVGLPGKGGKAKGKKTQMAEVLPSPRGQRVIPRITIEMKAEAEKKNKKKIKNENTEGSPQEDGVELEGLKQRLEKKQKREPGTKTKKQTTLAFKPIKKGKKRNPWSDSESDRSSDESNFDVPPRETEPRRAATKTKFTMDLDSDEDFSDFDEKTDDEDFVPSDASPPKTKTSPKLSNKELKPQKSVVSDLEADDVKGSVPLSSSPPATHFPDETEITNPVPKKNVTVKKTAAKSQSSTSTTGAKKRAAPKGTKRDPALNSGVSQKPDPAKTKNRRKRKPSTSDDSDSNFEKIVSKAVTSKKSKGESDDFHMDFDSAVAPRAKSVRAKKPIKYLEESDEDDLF

inhibition [1]: Dose-dependent effect
inhibition (active/not active) [2]: Active
inhibition [3]: Active
inhibition [6]: 22%
inhibition [7]: Active
IC50 (MCF7): 0.34 µM
inhibition [8]: Active
inhibition [9]: inactive
inhibition [12]: inactive
IC50 (A-375): 0.02 µM
IC50 (HT-29 [13]): 0.02 µM
inhibition [14]: inactive
inhibition [15]: Active
inhibition [16]: inactive
IC50 (MDA-MB-231): 0.02 µM
IC50 (MKN-28): 0.17 µM
IC50 (MDA-MB-435): 0.37 µM
Kd [17]: 18.3 µM
IC50 (MKN-45): 0.83 µM
inhibition [19]: Dose-dependent effect
inhibition [20]: Active
IC50 (HCT-116): 0.22 µM
IC50 (SMMC-7721): 0.24 µM
Structure (SMILES): CN(C)C(=S)N/N=C/c1ccc2ccccc2n1
IC50 [4]: 0.3 µM
IC50 [5]: 0.002 µM
Activity (HT-29 [10]): Active
Activity (HT-29 [11]): Active
inhibition (HT-29 [18]): Dose-dependent effect
inhibition in vivo at 25 mg/kg/day (CCRF S-180): 35.8%
